The text below walks through data of ChEMBL document CHEMBL3585244, “Click Chemistry in Lead Optimization of Boronic Acids as β-Lactamase Inhibitors” (J Med Chem, 2015).

Assay [1] concerns Escherichia coli. The assay can be described thus: Potentiation of cefotaxime-induced antimicrobial effect against wild type Escherichia coli DH10B assessed as cefotaxime MIC at 4 ug/ml by agar dilution method. It is filed as functional. (In general: Agar dilution tests growth on a series of plates holding different concentrations.)
Assay [2] is described as follows: (§1) Inhibition of Pseudomonas aeruginosa beta-lactamase PDC3 expressed in Escherichia coli BL21 (DE3) RP CodonPlus incubated for 5 mins before nitrocefin substrate addition by spectrophotometry. The procedure, abridged:
(§2)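 PDC-3 from P. aeruginosa 18SH subcloned in pET 24a, expressed in E. coli BL21(DE3) RP CodonPlus (37 °C, 0.5 mM IPTG at A600 0.6), purified by isoelectric focusing and FPLC.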

For a further assay, the system named is Pseudomonas aeruginosa. Described as §1. Conditions: TDE = time-dependent effect. The procedure, abridged: as §2
The nature of assay [3]: Inhibition of beta-lactamase PDC-3 (unknown origin) expressed in Escherichia coli DH10B assessed as cefotaxime MIC at 4 ug/ml by agar dilution method. The procedure, abridged:
(§3)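 MICs by cation-adjusted Mueller-Hinton agar dilution following CLSI standards. E. coli DH10B carried blaPDC-3 (from P. aeruginosa 18SH) or blaP99 subcloned in pBC SK(-). Cefotaxime was varied from 0 to 64 µg/ml, with boronate held constant at 4 µg/ml.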

Assay [4] can be described thus: (§4) Inhibition of Enterobacter cloacae beta-lactamase P99 expressed in Escherichia coli AS226-51 incubated for 5 mins before nitrocefin substrate addition by spectrophotometry. The procedure, abridged: (§5)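 P99 expressed from pCS980 in E. coli AS226-51, grown in SOB with kanamycin at 37 °C and induced with 0.5 mM IPTG at A600 0.6. Purified by preparative isoelectric focusing, gel filtration and cation exchange. Inhibitor preincubated with enzyme for 5 min in 10 mM PBS pH 7.4 at room temperature. […] Ki = IC50/(1+[S]/Km).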

A further assay deals with Enterobacter cloacae. The assay is described as §4. Conditions: TDE = time-dependent effect. The procedure, abridged: as §5
Assay [5] in a line: Inhibition of beta-lactamase P99 (unknown origin) expressed in Escherichia coli DH10B assessed as cefotaxime MIC at 4 ug/ml by agar dilution method. The procedure, abridged: as §3
Assay [6] has as its system Escherichia coli. The assay can be described thus: Antimicrobial activity against wild type Escherichia coli DH10B producing beta-lactamase PDC3 by agar dilution method. Type of assay: functional. The procedure, abridged:
(§6)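 E. coli DH10B carrying bla genes in pBC SK(-) vector; MICs in µg/mL by agar dilution on cation-adjusted Mueller-Hinton agar per CLSI standards.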

The subject of assay [7] is Escherichia coli. The assay can be described thus: Antimicrobial activity against wild type Escherichia coli DH10B by agar dilution method. It is filed as functional. The procedure, abridged: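 MICs by cation-adjusted Mueller-Hinton agar dilution following CLSI standards. The E. coli DH10B host carried no β-lactamase gene.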
Assay [8] concerns Escherichia coli. The assay can be described thus: Antimicrobial activity against wild type Escherichia coli DH10B producing beta-lactamase P99 by agar dilution method. It is filed as functional. The procedure, abridged:
as §6

In general, pIC50 refers to the negative decadic logarithm of the IC50, by convention in mol/L. Lower therefore signals a large IC50. What is called pKi is −log10 of the Ki, conventionally taken in molar units. A lower pKi goes with a large Ki.

pIC50, pKi: −log10 of the molar value. Converted amounts (≈) assume the structure as drawn.

Consider `O=C(Cc1cccs1)N[C@@H](Cn1cc(C(=O)O)nn1)B(O)O`, for which the figures for the MIC (in the assay with Escherichia coli [1]; in assay [3]; in assay [5]) were less than 0.125 µg/mL, 0.5 µg/mL and 2 µg/mL, respectively. In addition, the results for the pIC50 in assay [2] and in assay [4] were 7.46 and 6.85, respectively. Also, the pKi in [2] was 8.40; in assay [4], 7.64. The time-dependent effect result with Pseudomonas aeruginosa was “tde”. Moreover, the inhibition entry with Enterobacter cloacae is “tde”.

In the case of `O=C(Cc1ccccc1)N[C@@H](Cn1cc(-c2ccccc2)nn1)B(O)O`, the pIC50 in assay [2] is 6.52; in [4] it was 6.82. The time-dependent effect entry in the assay on Pseudomonas aeruginosa is “tde”. Moreover, the inhibition result in the assay on Enterobacter cloacae is “tde”.

Turning to `CC(C)(O)c1cn(C[C@H](NC(=O)Cc2cccs2)B(O)O)nn1`, the negative logarithm of the IC50 (pIC50) in [2] was 6.60; in assay [4], 6.38. For the same compound, in the assay with Pseudomonas aeruginosa, the time-dependent effect entry was “tde”. Moreover, the inhibition entry in the assay with Enterobacter cloacae was “tde”.

For `Nc1cccc(-c2cn(C[C@H](NC(=O)Cc3cccs3)B(O)O)nn2)c1`, the pIC50 in assay [2] was 6.55; in [4], 6.44. In the assay with Pseudomonas aeruginosa, the time-dependent effect entry is “tde”. Also, the inhibition result in the assay with Enterobacter cloacae is “tde”.

For the compound `O=C(Cc1ccccc1)N[C@@H](Cn1cc(-c2cccc(C(=O)O)c2)nn1)B(O)O`, the negative logarithm of the IC50 (pIC50) in [2] was 6.92; in [4], 6.96. Further, the time-dependent effect entry with Pseudomonas aeruginosa was “tde”. Besides, in the assay with Enterobacter cloacae, the inhibition entry was “tde”.

In the case of `CO/N=C(\C(=O)N[C@@H]1C(=O)N2C(C(=O)O)=C(COC(C)=O)CS[C@H]12)c1csc(N)n1` [CEFOTAXIME], the MIC against Escherichia coli [6] was 16 µg/mL (≈ 35.1 µM); against Escherichia coli [7], less than 0.125 µg/mL; in the assay with Escherichia coli [8], 16 µg/mL (≈ 35.1 µM).

Turning to `O=C(Cc1cccs1)N[C@@H](Cc1cccc(C(=O)O)c1)B(O)O`, the MIC in the assay on Escherichia coli [1] is less than 0.125 µg/mL; in [3], 4 µg/mL; in assay [5], 4 µg/mL. For the same compound, the results for the negative logarithm of the IC50 (pIC50) in assay [2] and in assay [4] were 6.82 and 7.00, respectively. Moreover, the figures for the pKi in assay [2] and in assay [4] were 7.89 and 7.82, respectively. For the same compound, the time-dependent effect entry in the assay with Pseudomonas aeruginosa was “tde”. The inhibition result with Enterobacter cloacae is “tde”.

Consider `O=C(Cc1ccccc1)N[C@@H](Cn1cc(C(=O)O)nn1)B(O)O`, for which the results for the pIC50 in [2] and in assay [4] were 6.64 and 6.96, respectively. The time-dependent effect entry with Pseudomonas aeruginosa is “tde”. The inhibition entry with Enterobacter cloacae is “tde”.

Take `CC(C)(O)c1cn(C[C@H](NC(=O)Cc2ccccc2)B(O)O)nn1`: the negative logarithm of the IC50 (pIC50) is 5.93 in assay [2] and 6.18 in assay [4]. Moreover, in the assay on Pseudomonas aeruginosa, the time-dependent effect entry is “tde”. In addition, the inhibition entry with Enterobacter cloacae is “tde”.

With `CC(=O)N[C@@H](Cn1cc(C(=O)O)nn1)B(O)O`, the pIC50 is 5.30 in [2] and 4.57 in assay [4]. In addition, the time-dependent effect entry with Pseudomonas aeruginosa is “tde”. Also, the inhibition result in the assay on Enterobacter cloacae was “tde”.

`O=C(Cc1cccs1)NCB(O)O`: the figures for the MIC (in the assay on Escherichia coli [1]; in assay [3]; in assay [5]) were less than 0.125 µg/mL, 2 µg/mL and 2 µg/mL, respectively. The negative-log IC50 (pIC50) in assay [2] was 5.48; in assay [4], 5.57. The results for the negative-log Ki (pKi) in assay [2] and in assay [4] were 6.39 and 6.35, respectively. In addition, in the assay on Pseudomonas aeruginosa, the time-dependent effect entry is “tde”. In the assay on Enterobacter cloacae, the inhibition result is “tde”.

In [2], `O=C(Cc1cccs1)N[C@@H](Cn1ccnn1)B(O)O` had a negative-log IC50 (pIC50) of 5.89 and a negative logarithm of the Ki (pKi) of 6.79. The time-dependent effect entry in the assay with Pseudomonas aeruginosa was “tde”. In [4], this compound showed a pIC50 of 6.10 and a negative logarithm of the Ki (pKi) of 6.87. The inhibition result with Enterobacter cloacae was “tde”.

On to `O=C(Cc1cccs1)N[C@@H](Cn1cc(-c2cccc(C(=O)O)c2)nn1)B(O)O`, for which the MIC is less than 0.125 µg/mL in the assay on Escherichia coli [1], 1 µg/mL in [3] and 4 µg/mL in assay [5]. Also, the pIC50 in assay [2] was 7.17; in assay [4], 7.08. In addition, the figures for the negative-log Ki (pKi) in [2] and in assay [4] were 8.10 and 7.85, respectively. Besides, the time-dependent effect result with Pseudomonas aeruginosa is “tde”. Besides, the inhibition entry with Enterobacter cloacae is “tde”.

On to `Nc1cccc(-c2cn(C[C@H](NC(=O)Cc3ccccc3)B(O)O)nn2)c1`, for which the negative-log IC50 (pIC50) in assay [2] was 6.40; in assay [4] it was 6.22. In the assay with Pseudomonas aeruginosa, the time-dependent effect result was “tde”. In the assay with Enterobacter cloacae, the inhibition result was “tde”.

For the compound `CC(=O)N[C@@H](Cn1cc(-c2ccccc2)nn1)B(O)O`, the pIC50 in assay [2] is 5.03; in assay [4], 4.88. Further, in the assay with Pseudomonas aeruginosa, the time-dependent effect result was “tde”. Besides, the inhibition result in the assay on Enterobacter cloacae is “tde”.

For `O=C(Cc1cccs1)N[C@@H](Cn1cc(-c2ccccc2)nn1)B(O)O`, the negative logarithm of the IC50 (pIC50) in assay [2] was 6.52; in [4], 6.49. Also, the time-dependent effect entry with Pseudomonas aeruginosa was “tde”. Besides, the inhibition result with Enterobacter cloacae was “tde”.

Turning to `CC(=O)N[C@@H](Cn1cc(C(C)(C)O)nn1)B(O)O`, the figures for the pIC50 in [2] and in [4] were 4.74 and 4.15, respectively. Besides, in the assay with Pseudomonas aeruginosa, the time-dependent effect result is “tde”. Besides, in the assay with Enterobacter cloacae, the inhibition entry was “tde”.
